Source: ChEMBL document CHEMBL1155638, “Anti-AIDS agents 38. Anti-HIV activity of 3-O-acyl ursolic acid derivatives” (J Nat Prod, 2000)

Key:
[1] = Therapeutic index, IC50 for human T-lymphoid H9 cells to EC50 for HIV1 3B isolate; format: cell-based; settings: read-out: Ratio IC50/EC50
Procedure, shortened: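 Ratio of IC50 (Coulter count, mock-infected H9 cells, 4 days) to EC50 (p24 ELISA, HIV-1 IIIB-infected H9 cells, 4 days), both determined in parallel within the same assay.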

[2] = tested on: Human immunodeficiency virus 1; experiment: Antiviral activity against HIV1 replication in human H9 cells; settings: for EC50: Homo sapiens, H9; for Activity: human, h9
H9 (human) = experiment: Cytotoxicity against human H9 cells assessed as growth inhibition after 4 days

| Structure (SMILES) | EC50 [2] [µM] | Activity [2] | selectivity ratio [1] | IC50 (H9 (human); H9, 96 h) [µM] | IC50 (H9 (human); h9) [µM] |
| --- | --- | --- | --- | --- | --- |
| CC1(C)CC[C@]2(C(=O)O)CC[C@]3(C)C(=CC[C@@H]4[C@@]5(C)CC[C@H](OC(=O)CC(C)(C)C(=O)O)C(C)(C)[C@@H]5CC[C@]43C)[C@@H]2C1 | – | – | 22300 | – | – |
| C[C@H]1[C@H](C)CC[C@]2(C(=O)O)CC[C@]3(C)C(=CC[C@@H]4[C@@]5(C)CC[C@H](O)C(C)(C)[C@@H]5CC[C@]43C)[C@H]12 | – | – | – | – | 1.8 |
| C=C(C)[C@@H]1CC[C@]2(C(=O)O)CC[C@]3(C)[C@H](CC[C@@H]4[C@@]5(C)CC[C@H](O)C(C)(C)[C@@H]5CC[C@]43C)[C@@H]12 [BETULINIC ACID] | – | – | 9.2 | 12.9 | – |
| C=C(C)[C@@H]1CC[C@]2(C(=O)O)CC[C@]3(C)[C@H](CC[C@@H]4[C@@]5(C)CC[C@H](OC(=O)CC(C)(C)C(=O)O)C(C)(C)[C@@H]5CC[C@]43C)[C@@H]12 [BEVIRIMAT] | < 0.00035 | – | > 20000 | 7 | – |
| CC1(C)CC[C@]2(C(=O)O)CC[C@]3(C)C(=CC[C@@H]4[C@@]5(C)CC[C@H](O)C(C)(C)[C@@H]5CC[C@]43C)[C@@H]2C1 [OLEANOLIC_ACID] | – | – | 12.9 | – | – |
| C[C@@H]1CC[C@]2(C(=O)O)CC[C@]3(C)C(=CC[C@@H]4[C@@]5(C)CC[C@H](O)C(C)(C)[C@@H]5CC[C@]43C)[C@@H]2[C@]1(C)O [POMOLIC ACID] | 3 | – | 16.3 | – | – |

The next lines start with results.

| EC50 [2] [µM] | Activity [2] | Structure (SMILES) | selectivity ratio [1] | IC50 (H9 (human); H9, 96 h) [µM] | IC50 (H9 (human); h9) [µM] |
| --- | --- | --- | --- | --- | --- |
| 2.1 | – | C[C@H]1[C@H](C)CC[C@]2(C(=O)O)CC[C@]3(C)C(=CC[C@@H]4[C@@]5(C)CC[C@H](OC(=O)CC(C)(C)C(=O)O)C(C)(C)[C@@H]5CC[C@]43C)[C@H]12 | 23.6 | 49.5 | – |
| – | Not Active | C[C@H]1[C@H](C)CC[C@]2(C(=O)O)CC[C@]3(C)C(=CC[C@@H]4[C@@]5(C)CC[C@H](OC(=O)CC(C)(C)CC(=O)O)C(C)(C)[C@@H]5CC[C@]43C)[C@H]12 | – | 7 | – |
| 0.31 | – | C[C@H]1[C@H](C)CC[C@]2(C(=O)O)CC[C@]3(C)C(=CC[C@@H]4[C@@]5(C)CC[C@H](OC(=O)COCC(=O)O)C(C)(C)[C@@H]5CC[C@]43C)[C@H]12 | 156 | 48.2 | – |
| – | Not Active | C[C@H]1[C@H](C)CC[C@]2(C(=O)O)CC[C@]3(C)C(=CC[C@@H]4[C@@]5(C)CC[C@H](OC(=O)C(C)(C)CC(=O)O)C(C)(C)[C@@H]5CC[C@]43C)[C@H]12 | – | 30.7 | – |
| – | Not Active | CC(C)CC(=O)O[C@H]1CC[C@]2(C)[C@H]3CC=C4[C@@H]5[C@@H](C)[C@H](C)CC[C@]5(C(=O)O)CC[C@@]4(C)[C@]3(C)CC[C@H]2C1(C)C | – | > 18.5 | – |
| – | Not Active | C[C@H]1[C@H](C)CC[C@]2(C(=O)O)CC[C@]3(C)C(=CC[C@@H]4[C@@]5(C)CC[C@H](OC(=O)CC(C)(C)C)C(C)(C)[C@@H]5CC[C@]43C)[C@H]12 | – | > 18 | – |
| 15.3 | – | C[C@H]1[C@H](C)CC[C@]2(C(=O)O)CC[C@]3(C)C(=CC[C@@H]4[C@@]5(C)CC[C@H](OC(=O)CCC(=O)O)C(C)(C)[C@@H]5CC[C@]43C)[C@H]12 | 2.9 | 44.9 | – |
| 6.4 | – | C[C@H]1[C@H](C)CC[C@]2(C(=O)O)CC[C@]3(C)C(=CC[C@@H]4[C@@]5(C)CC[C@H](OC(=O)CCCC(=O)O)C(C)(C)[C@@H]5CC[C@]43C)[C@H]12 | 4.8 | 30.7 | – |
